The record followed here is ChEMBL document CHEMBL1150594, “Suberosols A-D, four new sesquiterpenes with beta-caryophyllene skeletons from a Taiwanese gorgonian coral Subergorgia suberosa” (2002).

Values after ≈ are worked out from the molar mass of the structure shown.

Assay type in all cases: functional
Settings in all cases: read-out: ED50 (the source's name)

One experiment deals with HT-29. As to the kind of experiment: Cytotoxicity against human HT-29 cells by MTT assay. A digest of the protocol:
(§1)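 Growth inhibition of cancer cells read by a modified MTT colorimetric method, following a previously described procedure. P-388 cells were obtained from an academic laboratory; A549 and HT-29 cells came from the American Type Culture Collection.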
A general note: Tetrazolium dyes change colour on reduction, which living cells bring about.

Another experiment concerns P388. The experiment is described as follows: Cytotoxicity against mouse P388 cells by MTT assay. An outline of the steps: as §1
In a further experiment the test system is A549. The experiment is described as follows: Cytotoxicity against human A549 cells by MTT assay. A digest of the protocol: as §1

Regarding `C=C1CC/C=C(\C)C(=O)C[C@@H]2[C@@H]1CC2(C)C` [BUDDLEDIN C], the EC50 with HT-29 turned out to be 3.6 µg/mL (≈ 16.5 µM); with P388 it was 4.6 µg/mL (≈ 21.1 µM); with A549, 3.8 µg/mL (≈ 17.4 µM).

On to `C=C1CC/C=C(/C)C(=O)C[C@@H]2[C@@H]1CC2(C)C` [BUDDLEDIN D], for which the results for the EC50 in the experiment with HT-29, in the experiment with P388 and in the experiment on A549 were 6.6 µg/mL (≈ 30.2 µM), 6.3 µg/mL (≈ 28.9 µM) and 8.9 µg/mL (≈ 40.8 µM), respectively.

On to `C=C1CC[C@H]2O[C@]2(C)[C@@H](O)C[C@@H]2[C@@H]1CC2(C)C` [SUBEROSOL A], for which the EC50 in the experiment with HT-29 is greater than 50 µg/mL; in the experiment on P388, 3.8 µg/mL (≈ 16.1 µM); in the experiment on A549 it was greater than 50 µg/mL.

For `C=C1CC[C@H]2O[C@]2(C)[C@H](O)C[C@@H]2[C@@H]1CC2(C)C` [SUBEROSOL B], the EC50 with HT-29 was greater than 50 µg/mL; in the experiment on P388, 7.4 µg/mL (≈ 31.3 µM); in the experiment with A549, greater than 50 µg/mL.

Regarding `C=C1CC/C=C(\C)[C@H](O)C[C@@H]2[C@@H]1CC2(C)C` [SUBEROSOL C], the figures for the EC50 in the experiment with HT-29, in the experiment with P388 and in the experiment with A549 were 2.3 µg/mL (≈ 10.4 µM), 2.1 µg/mL (≈ 9.53 µM) and 5.6 µg/mL (≈ 25.4 µM), respectively.

Regarding `C=C1CC/C=C(/C)[C@@H](O)C[C@@H]2[C@@H]1CC2(C)C` [SUBEROSOL D], the EC50 was 3.8 µg/mL (≈ 17.2 µM) in the experiment on HT-29, 3.3 µg/mL (≈ 15 µM) in the experiment with P388 and 4.2 µg/mL (≈ 19.1 µM) with A549.
